Where “and” joins values, the source holds several entries; their conditions need not be identical. Equal values may be shown once.
Columns and labels:
HEK-293T = experiment: Multiplex assay against HEK293T; assay type: toxicity, cell-based; details: human
How it was run: (§1)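 Compound was added to live cells that had been stained at seeding with Hoechst33342, BioTracker Green Microtubule Cytoskeleton Dye, MitoTracker Red and Annexin V Alexa Fluor 680, and imaging followed on a CQ1 microscope at 37°C and 5% CO2. CellPathfinder machine-learning gating divided cells into Hoechst high-intensity objects or normal cells, normal cells into healthy, pyknosed or fragmented nuclei, and pyknosed cells into mitotic or apoptotic. Tubulin, mitochondrial-mass and membrane-permeability phenotypes are per cents of healthy-nucleus cells.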

U2OS = experiment: Multiplex assay against U2OS; assay type: toxicity, cell-based; details: human; how it was run: as §1
[1] = 24 h, 1 µM, compound concentration 1 uM
[2] = 24 h, 10 µM, compound concentration 10 uM
[3] = 48 h, 1 µM, compound concentration 1 uM
[4] = 48 h, 10 µM, compound concentration 10 uM
[5] = 12 h, 1 µM, compound concentration 1 uM
[6] = 12 h, 10 µM, compound concentration 10 uM

CC(C)(C)c1cc(C(C)(C)C)c(NC(=O)c2c[nH]c3ccccc3c2=O)cc1O [IVACAFTOR]
Population Mitotic Cells (%) (HEK-293T; [1]): 84.4% and 82.11%
Population Normal (%) (HEK-293T; [1]): 100%
Population Tubulin-Different-Phenotype (%) (HEK-293T; [1]): 7.13% and 10.2%
Population Apoptotic (%) (HEK-293T; [2]): 52.29% and 35.25%
Population Fragmented Nuclei (%) (HEK-293T; [2]): 2.77% and 2.63%
Population Hoechst High Intensity Objects (%) (HEK-293T; [2]): 0.82% and 0%
Population Membrane Permeable-Phenotype (%) (HEK-293T; [2]): 0% and 3.85%
Population Mitotic Cells (%) (HEK-293T; [2]): 47.71% and 64.75%
Population Normal (%) (HEK-293T; [2]): 99.18% and 100%
Population Pyknosed Nuclei (%) (HEK-293T; [2]): 30.19% and 80.26%
Population Tubulin-Different-Phenotype (%) (HEK-293T; [2]): 10.74% and 7.69%
Total Cell Count (HEK-293T; [2]): 364 and 152
Population Apoptotic (%) (HEK-293T; [3]): 8.49% and 16.88%
Population Fragmented Nuclei (%) (HEK-293T; [3]): 2.06% and 0.56%
Population Healthy Nuclei (%) (HEK-293T; [3]): 89.56% and 55.93%
Population Hoechst High Intensity Objects (%) (HEK-293T; [3]): 0.24% and 0.56%
Population Membrane Permeable-Phenotype (%) (HEK-293T; [3]): 3.45% and 1.01%
Population Mitotic Cells (%) (HEK-293T; [3]): 91.51% and 83.12%
Population Normal (%) (HEK-293T; [3]): 99.76% and 99.44%
Population Apoptotic (%) (HEK-293T; [4]): 17.35% and 40.23%
Population Fragmented Nuclei (%) (HEK-293T; [4]): 2.23% and 4%
Population Healthy Nuclei (%) (HEK-293T; [4]): 84.89% and 46.29%
Population Hoechst High Intensity Objects (%) (HEK-293T; [4]): 0.13% and 1.69%
Population Membrane Permeable-Phenotype (%) (HEK-293T; [4]): 2.48% and 1.23%
Population Mitochondria Different-Phenotype (%) (HEK-293T; [4]): 34.21% and 56.79%
Population Mitotic Cells (%) (HEK-293T; [4]): 82.65% and 59.77%
Population Normal (%) (HEK-293T; [4]): 99.87% and 98.31%
Population Apoptotic (%) (U2OS; [5]): 36.36% and 31.58%
Population Fragmented Nuclei (%) (U2OS; [5]): 1.43% and 1.95%
Population Healthy Nuclei (%) (U2OS; [5]): 92.26% and 85.71%
Population Hoechst High Intensity Objects (%) (U2OS; [5]): 0%
Population Membrane Permeable-Phenotype (%) (U2OS; [5]): 0.62% and 0.76%
Population Mitochondria Different-Phenotype (%) (U2OS; [5]): 0% and 7.58%
Population Mitotic Cells (%) (U2OS; [5]): 63.64% and 68.42%
Population Normal (%) (U2OS; [5]): 100%
Population Pyknosed Nuclei (%) (U2OS; [5]): 6.3% and 12.34%
Population Tubulin-Different-Phenotype (%) (U2OS; [5]): 0.62% and 0%
Total Cell Count (U2OS; [5]): 349 and 154
Population Apoptotic (%) (U2OS; [6]): 44.16% and 30.95%
Population Fragmented Nuclei (%) (U2OS; [6]): 2.96% and 8.38%
Population Healthy Nuclei (%) (U2OS; [6]): 74.26% and 66.47%
Population Hoechst High Intensity Objects (%) (U2OS; [6]): 0%
Population Membrane Permeable-Phenotype (%) (U2OS; [6]): 3.59% and 13.51%
Population Mitotic Cells (%) (U2OS; [6]): 55.84% and 69.05%
Population Normal (%) (U2OS; [6]): 100%
Population Pyknosed Nuclei (%) (U2OS; [6]): 22.78% and 25.15%
Population Tubulin-Different-Phenotype (%) (U2OS; [6]): 10.76% and 1.8%
Total Cell Count (U2OS; [6]): 338 and 167
Population Apoptotic (%) (U2OS; [1]): 22.95% and 40%
Population Fragmented Nuclei (%) (U2OS; [1]): 1.83% and 3.23%
Population Healthy Nuclei (%) (U2OS; [1]): 85.77% and 86.02%
Population Hoechst High Intensity Objects (%) (U2OS; [1]): 0%
Population Membrane Permeable-Phenotype (%) (U2OS; [1]): 0.24% and 1.88%
Population Mitochondria Different-Phenotype (%) (U2OS; [1]): 0% and 6.88%
Population Mitotic Cells (%) (U2OS; [1]): 77.05% and 60%
Population Normal (%) (U2OS; [1]): 100%
Population Pyknosed Nuclei (%) (U2OS; [1]): 12.4% and 10.75%
Population Tubulin-Different-Phenotype (%) (U2OS; [1]): 0.71% and 0%
Total Cell Count (U2OS; [1]): 492 and 186
Population Apoptotic (%) (U2OS; [2]): 51.81% and 29.41%
Population Fragmented Nuclei (%) (U2OS; [2]): 3.33% and 6.94%
Population Healthy Nuclei (%) (U2OS; [2]): 75.38% and 63.58%
Population Hoechst High Intensity Objects (%) (U2OS; [2]): 0%
Population Mitotic Cells (%) (U2OS; [2]): 48.19% and 70.59%
Population Normal (%) (U2OS; [2]): 100%
Population Pyknosed Nuclei (%) (U2OS; [2]): 21.28% and 29.48%
Population Tubulin-Different-Phenotype (%) (U2OS; [2]): 8.84% and 7.27%
Total Cell Count (U2OS; [2]): 390 and 173
Population Apoptotic (%) (U2OS; [3]): 47.3% and 42.86%
Population Fragmented Nuclei (%) (U2OS; [3]): 2.51% and 4.1%
Population Healthy Nuclei (%) (U2OS; [3]): 89.07% and 81.57%
Population Hoechst High Intensity Objects (%) (U2OS; [3]): 0%
Population Membrane Permeable-Phenotype (%) (U2OS; [3]): 0.13% and 0.84%
Population Mitochondria Different-Phenotype (%) (U2OS; [3]): 0% and 5.86%
Population Mitotic Cells (%) (U2OS; [3]): 52.7% and 57.14%
Population Normal (%) (U2OS; [3]): 100%
Population Pyknosed Nuclei (%) (U2OS; [3]): 8.43% and 14.33%
Population Tubulin-Different-Phenotype (%) (U2OS; [3]): 0.64% and 1.67%
Total Cell Count (U2OS; [3]): 878 and 293
Population Apoptotic (%) (U2OS; [4]): 55% and 62.65%
Population Healthy Nuclei (%) (U2OS; [4]): 75.09% and 44.95%
Population Hoechst High Intensity Objects (%) (U2OS; [4]): 0% and 0.5%
Population Membrane Permeable-Phenotype (%) (U2OS; [4]): 2.72% and 10.11%
Population Mitotic Cells (%) (U2OS; [4]): 45% and 37.35%
Population Normal (%) (U2OS; [4]): 100% and 99.5%
Population Pyknosed Nuclei (%) (U2OS; [4]): 22.3% and 41.92%
Population Tubulin-Different-Phenotype (%) (U2OS; [4]): 11.88% and 16.85%
Total Cell Count (U2OS; [4]): 538 and 199

Reference: ChEMBL document CHEMBL5724801, “EUbOPEN Chemogenomics Library - Multiplex” (2024)
